Data reported in ChEMBL document CHEMBL1255404, “Spread of OXA-48-encoding plasmid in Turkey and beyond” (2010).
≈ marks a conversion by molar mass, not a printed value.

Key:
Type in all cases: functional
Klebsiella pneumoniae [1] = assay: Antimicrobial activity against Klebsiella pneumoniae isolate Kp5A expressing beta-lactamase OXA-48 and SHV-5 by Etest method
Escherichia coli [2] = assay: Antimicrobial activity against Escherichia coli isolate J53 harboring pI-1 containing beta-lactamase OXA-48 located within transposon Tn1999.2 by Etest method
Outline: (§1)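 β-Lactam MICs read with Etest strips. Strains are E. coli J53 recipient and J53 transconjugants carrying OXA-48-positive plasmids recovered from clinical enterobacterial isolates.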

Escherichia coli [3] = assay: Antimicrobial activity against Escherichia coli isolate J53 harboring pA-1 containing beta-lactamase OXA-48 located within transposon Tn1999 by Etest method; outline: as §1
Klebsiella pneumoniae [4] = assay: Antimicrobial activity against Klebsiella pneumoniae isolate Kp3A expressing beta-lactamase OXA-48 by Etest method
Outline: (§2)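 MICs of β-lactams read from Etest strips. The test organisms are carbapenem-resistant, OXA-48-positive clinical Enterobacteriaceae isolates recovered from Turkey, Lebanon, Egypt, France and Belgium.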

Escherichia coli [5] = assay: Antimicrobial activity against Escherichia coli isolate A expressing beta-lactamase OXA-48 and TEM-150 by Etest method
Escherichia coli [6] = assay: Antimicrobial activity against Escherichia coli isolate J53 harboring p6A containing beta-lactamase OXA-48 located within transposon Tn1999 by Etest method; outline: as §1
Providencia rettgeri = assay: Antimicrobial activity against Providencia rettgeri isolate expressing beta-lactamase OXA-48 and TEM-101 by Etest method
Klebsiella pneumoniae [7] = assay: Antimicrobial activity against Klebsiella pneumoniae isolate Kp6A expressing beta-lactamase OXA-48 and TEM-150 by Etest method
Escherichia coli [8] = assay: Antimicrobial activity against Escherichia coli isolate J53 harboring pCF containing beta-lactamase OXA-48 located within transposon Tn1999 by Etest method; outline: as §1
Escherichia coli [9] = assay: Antimicrobial activity against Escherichia coli isolate J53 harboring p3A containing beta-lactamase OXA-48 located within transposon Tn1999 by Etest method; outline: as §1
Enterobacter cloacae [10] = assay: Antimicrobial activity against Enterobacter cloacae isolate 1 expressing beta-lactamase OXA-48 and SHV-5 by Etest method
Escherichia coli [11] = assay: Antimicrobial activity against Escherichia coli isolate J53 harboring p7A containing beta-lactamase OXA-48 located within transposon Tn1999 by Etest method; outline: as §1
Escherichia coli [12] = assay: Antimicrobial activity against Escherichia coli isolate J53 harboring pEnc2 containing beta-lactamase OXA-48 located within transposon Tn1999 by Etest method; outline: as §1
Escherichia coli [13] = assay: Antimicrobial activity against Escherichia coli isolate J53 harboring pBb containing beta-lactamase OXA-48 located within transposon Tn1999.2 by Etest method; outline: as §1
Escherichia coli [14] = assay: Antimicrobial activity against Escherichia coli isolate J53 by Etest method; outline: as §1
Klebsiella pneumoniae [15] = assay: Antimicrobial activity against Klebsiella pneumoniae isolate KpBIC expressing beta-lactamase OXA-48 by Etest method; outline: as §2
Escherichia coli [16] = assay: Antimicrobial activity against Escherichia coli isolate TOP10 harboring pBIC containing beta-lactamase OXA-48 located within transposon Tn1999.2 by Etest method
Outline: (§3)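 β-Lactam MICs read with Etest strips. Strains are E. coli TOP10 host and TOP10 transformants made with plasmid DNA extract when conjugation failed. Transformants were selected on LB agar with ticarcillin 50 μg/ml.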

Enterobacter cloacae [17] = assay: Antimicrobial activity against Enterobacter cloacae isolate 2 expressing beta-lactamase OXA-48 and SHV-5 by Etest method
Escherichia coli [18] = assay: Antimicrobial activity against Escherichia coli isolate J53 harboring pEcA containing beta-lactamase OXA-48 located within transposon Tn1999.2 by Etest method; outline: as §1
Klebsiella pneumoniae [19] = assay: Antimicrobial activity against Klebsiella pneumoniae isolate Kp11978 expressing beta-lactamase OXA-48, SHV-2a and TEM-1 by Etest method
Escherichia coli [20] = assay: Antimicrobial activity against Escherichia coli isolate J53 harboring pL containing beta-lactamase OXA-48 located within transposon Tn1999.2 by Etest method; outline: as §1
Klebsiella pneumoniae [21] = assay: Antimicrobial activity against Klebsiella pneumoniae isolate KpI-1 expressing beta-lactamase OXA-48 and CTX-M-15 by Etest method
Escherichia coli [22] = assay: Antimicrobial activity against Escherichia coli isolate J53 harboring pBEL containing beta-lactamase OXA-48 located within transposon Tn1999.2 by Etest method; outline: as §1
Klebsiella pneumoniae [23] = assay: Antimicrobial activity against Klebsiella pneumoniae isolate KpL expressing beta-lactamase OXA-48 by Etest method
Escherichia coli [24] = assay: Antimicrobial activity against Escherichia coli isolate J53 harboring pI-2 containing beta-lactamase OXA-48 located within transposon Tn1999.2 by Etest method; outline: as §1
Escherichia coli [25] = assay: Antimicrobial activity against Escherichia coli isolate J53 harboring p4A containing beta-lactamase OXA-48 located within transposon Tn1999 by Etest method; outline: as §1
Klebsiella pneumoniae [26] = assay: Antimicrobial activity against Klebsiella pneumoniae isolate KpE expressing beta-lactamase OXA-48 and CTX-M-15 by Etest method
Klebsiella pneumoniae [27] = assay: Antimicrobial activity against Klebsiella pneumoniae isolate Kp7A expressing beta-lactamase OXA-48 by Etest method; outline: as §2
Escherichia coli [28] = assay: Antimicrobial activity against Escherichia coli isolate J53 harboring p5A containing beta-lactamase OXA-48 located within transposon Tn1999 by Etest method; outline: as §1
Klebsiella pneumoniae [29] = assay: Antimicrobial activity against Klebsiella pneumoniae isolate KpB expressing OXA-48 and CTX-M-15 by Etest method
Klebsiella pneumoniae [30] = assay: Antimicrobial activity against Klebsiella pneumoniae isolate Kp4A expressing beta-lactamase OXA-48 and CTX-M-15 by Etest method
Citrobacter freundii = assay: Antimicrobial activity against Citrobacter freundii isolate expressing beta-lactamase OXA-48 by Etest method
Escherichia coli [31] = assay: Antimicrobial activity against Escherichia coli isolate TOP10 harboring pPR containing beta-lactamase and TEM-101 by Etest method; outline: as §3
Escherichia coli [32] = assay: Antimicrobial activity against Escherichia coli isolate J53 harboring pE containing beta-lactamase OXA-48 located within transposon Tn1999.2 by Etest method; outline: as §1
Escherichia coli [33] = assay: Antimicrobial activity against Escherichia coli isolate TOP10 by Etest method; outline: as §3
Escherichia coli [34] = assay: Antimicrobial activity against Escherichia coli isolate J53 harboring pEnc1 containing beta-lactamase OXA-48 located within transposon Tn1999 by Etest method; outline: as §1
Klebsiella pneumoniae [35] = assay: Antimicrobial activity against Klebsiella pneumoniae isolate KpBEL expressing beta-lactamase OXA-48 by Etest method; outline: as §2
Klebsiella pneumoniae [36] = assay: Antimicrobial activity against Klebsiella pneumoniae isolate KpI-2 expressing beta-lactamase OXA-48 and CTX-M-15 by Etest method

Row | Structure (SMILES) | MIC (Klebsiella pneumoniae [1]) [µg/mL] | MIC (Escherichia coli [2]) [µg/mL] | MIC (Escherichia coli [3]) [µg/mL] | MIC (Klebsiella pneumoniae [4]) [µg/mL] | MIC (Escherichia coli [5]) [µg/mL] | MIC (Escherichia coli [6]) [µg/mL] | MIC (Providencia rettgeri) [µg/mL] | MIC (Klebsiella pneumoniae [7]) [µg/mL] | MIC (Escherichia coli [8]) [µg/mL] | MIC (Escherichia coli [9]) [µg/mL] | MIC (Enterobacter cloacae [10]) [µg/mL] | MIC (Escherichia coli [11]) [µg/mL] | MIC (Escherichia coli [12]) [µg/mL] | MIC (Escherichia coli [13]) [µg/mL] | MIC (Escherichia coli [14]) [µg/mL] | MIC (Klebsiella pneumoniae [15]) [µg/mL] | MIC (Escherichia coli [16]) [µg/mL] | MIC (Enterobacter cloacae [17]) [µg/mL] | MIC (Escherichia coli [18]) [µg/mL] | MIC (Klebsiella pneumoniae [19]) [µg/mL] | further results
1 | CCN1CCN(C(=O)N[C@@H](C(=O)N[C@@H]2C(=O)N3[C@@H]2SC(C)(C)[C@@H]3C(=O)O)c2ccccc2)C(=O)C1=O [PIPERACILLIN] | > 512 | 512 (≈ 989 µM) | 8 (≈ 15.5 µM) | > 512 | > 256 | > 512 | > 256 | > 512 | > 512 | 512 (≈ 989 µM) | > 512 | > 512 | > 512 | > 512 | 1 (≈ 1.93 µM) | > 512 | > 512 | > 512 | 128 (≈ 247 µM) | > 512 | MIC (Escherichia coli [20]): 64 µg/mL (≈ 124 µM); MIC (Klebsiella pneumoniae [21]): > 512 µg/mL; MIC (Escherichia coli [22]): 128 µg/mL (≈ 247 µM); MIC (Klebsiella pneumoniae [23]): 96 µg/mL (≈ 185 µM); MIC (Escherichia coli [24]): 512 µg/mL (≈ 989 µM); MIC (Escherichia coli [25]): > 512 µg/mL; MIC (Klebsiella pneumoniae [26]): > 512 µg/mL; MIC (Klebsiella pneumoniae [27]): > 512 µg/mL; MIC (Escherichia coli [28]): > 512 µg/mL; MIC (Klebsiella pneumoniae [29]): > 512 µg/mL; MIC (Klebsiella pneumoniae [30]): > 512 µg/mL; MIC (Citrobacter freundii): > 512 µg/mL; MIC (Escherichia coli [31]): 128 µg/mL (≈ 247 µM); MIC (Escherichia coli [32]): 512 µg/mL (≈ 989 µM); MIC (Escherichia coli [33]): 2 µg/mL (≈ 3.86 µM); MIC (Escherichia coli [34]): > 512 µg/mL; MIC (Klebsiella pneumoniae [35]): > 256 µg/mL; MIC (Klebsiella pneumoniae [36]): > 512 µg/mL
2 | CO/N=C(\C(=O)N[C@@H]1C(=O)N2C(C(=O)O)=C(COC(C)=O)CS[C@H]12)c1csc(N)n1 [CEFOTAXIME] | 64 (≈ 141 µM) | 0.12 (≈ 0.263 µM) | 0.06 (≈ 0.132 µM) | 1 (≈ 2.2 µM) | 64 (≈ 141 µM) | 0.12 (≈ 0.263 µM) | 64 (≈ 141 µM) | 64 (≈ 141 µM) | 0.12 (≈ 0.263 µM) | 0.5 (≈ 1.1 µM) | > 512 | 0.5 (≈ 1.1 µM) | 0.25 (≈ 0.549 µM) | 0.5 (≈ 1.1 µM) | 0.06 (≈ 0.132 µM) | 0.5 (≈ 1.1 µM) | 0.5 (≈ 1.1 µM) | 512 (≈ 1120 µM) | 0.12 (≈ 0.263 µM) | 64 (≈ 141 µM) | MIC (Escherichia coli [20]): 0.25 µg/mL (≈ 0.549 µM); MIC (Klebsiella pneumoniae [21]): 64 µg/mL (≈ 141 µM); MIC (Escherichia coli [22]): 0.12 µg/mL (≈ 0.263 µM); MIC (Klebsiella pneumoniae [23]): 1.5 µg/mL (≈ 3.29 µM); MIC (Escherichia coli [24]): 0.12 µg/mL (≈ 0.263 µM); MIC (Escherichia coli [25]): 0.12 µg/mL (≈ 0.263 µM); MIC (Klebsiella pneumoniae [26]): 64 µg/mL (≈ 141 µM); MIC (Klebsiella pneumoniae [27]): 0.5 µg/mL (≈ 1.1 µM); MIC (Escherichia coli [28]): 0.12 µg/mL (≈ 0.263 µM); MIC (Klebsiella pneumoniae [29]): > 512 µg/mL; MIC (Klebsiella pneumoniae [30]): 64 µg/mL (≈ 141 µM); MIC (Citrobacter freundii): 64 µg/mL (≈ 141 µM); MIC (Escherichia coli [31]): 32 µg/mL (≈ 70.3 µM); MIC (Escherichia coli [32]): 0.12 µg/mL (≈ 0.263 µM); MIC (Escherichia coli [33]): 0.06 µg/mL (≈ 0.132 µM); MIC (Escherichia coli [34]): 0.25 µg/mL (≈ 0.549 µM); MIC (Klebsiella pneumoniae [35]): 0.12 µg/mL (≈ 0.263 µM); MIC (Klebsiella pneumoniae [36]): 64 µg/mL (≈ 141 µM)
